Reference: ChEMBL document CHEMBL1177643, “Synthesis, DNA-binding ability and anticancer activity of benzothiazole/benzoxazole-pyrrolo[2,1-c][1,4]benzodiazepine conjugates” (Bioorg Med Chem, 2010)

Tests used:
[1] = tested on: Calf thymus DNA; assay: Binding affinity to calf thymus duplex-form DNA assessed as cleavage of pBR322 after 16 hrs by restriction endonuclease digestion assay in presence of BamHI; assay type: nucleic-acid assay; conditions: Bos taurus
Procedure, shortened: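 pBR322 DNA (500 ng) preincubated with compound (5–30 μM) 16 h at 37 °C, then digested with BamHI (20 U) 1 h at 37 °C. Products run on 1% agarose in Tris–acetate EDTA, 80 V, 2 h. Read-out was ethidium bromide staining under UV, with an undigested and a fully digested control.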

[2] = tested on: A-375; assay: Cell cycle arrest in human A375 cells assessed as accumulation at G0 phase at 2 uM after 24 hrs using propidium iodide staining by flow cytometry; assay type: functional
Procedure, shortened: (§1)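 A375 cells (5×10^5) grown 24 h, then exposed to compound 24 h (DMSO control). Trypsin–EDTA harvest, fixed in ice-cold 70% ethanol at 4 °C 30 min, RNase A 37 °C 30 min, propidium iodide staining. DNA content measured by flow cytometry on 20,000 events, gated as sub-G1/G0, G1, S and G2/M.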

[3] = tested on: A-375; assay: Cell cycle arrest in human A375 cells assessed as accumulation at G1 phase at 2 uM after 24 hrs using propidium iodide staining by flow cytometry; assay type: functional; procedure, shortened: as §1
[4] = tested on: A-375; assay: Cell cycle arrest in human A375 cells assessed as accumulation at S phase at 2 uM after 24 hrs using propidium iodide staining by flow cytometry; assay type: functional; procedure, shortened: as §1
[5] = tested on: A-375; assay: Cell cycle arrest in human A375 cells assessed as accumulation at G2/M phase at 2 uM after 24 hrs using propidium iodide staining by flow cytometry; assay type: functional; procedure, shortened: as §1
[6] = tested on: A-375; assay: Cell cycle arrest in human A375 cells assessed as accumulation at G0/G1 phase at 2 uM after 24 hrs using propidium iodide staining by flow cytometry; assay type: functional; procedure, shortened: as §1
[7] = tested on: A-375; assay: Cell cycle arrest in human A375 cells assessed as accumulation at G0 phase at 0.5 uM after 24 hrs using propidium iodide staining by flow cytometry; assay type: functional; procedure, shortened: as §1
[8] = tested on: A-375; assay: Cell cycle arrest in human A375 cells assessed as accumulation at G1 phase at 0.5 uM after 24 hrs using propidium iodide staining by flow cytometry; assay type: functional; procedure, shortened: as §1
[9] = tested on: A-375; assay: Cell cycle arrest in human A375 cells assessed as accumulation at S phase at 0.5 uM after 24 hrs using propidium iodide staining by flow cytometry; assay type: functional; procedure, shortened: as §1
[10] = tested on: A-375; assay: Cell cycle arrest in human A375 cells assessed as accumulation at G2/M phase at 0.5 uM after 24 hrs using propidium iodide staining by flow cytometry; assay type: functional; procedure, shortened: as §1
[11] = tested on: A-375; assay: Cell cycle arrest in human A375 cells assessed as accumulation at G0/G1 phase at 0.5 uM after 24 hrs using propidium iodide staining by flow cytometry; assay type: functional; procedure, shortened: as §1
[12] = tested on: A-375; assay: Cell cycle arrest in human A375 cells assessed as accumulation at G0 phase at 1 uM after 24 hrs using propidium iodide staining by flow cytometry; assay type: functional; procedure, shortened: as §1
[13] = tested on: A-375; assay: Cell cycle arrest in human A375 cells assessed as accumulation at G1 phase at 1 uM after 24 hrs using propidium iodide staining by flow cytometry; assay type: functional; procedure, shortened: as §1
[14] = tested on: A-375; assay: Cell cycle arrest in human A375 cells assessed as accumulation at S phase at 1 uM after 24 hrs using propidium iodide staining by flow cytometry; assay type: functional; procedure, shortened: as §1
[15] = tested on: A-375; assay: Cell cycle arrest in human A375 cells assessed as accumulation at G2/M phase at 1 uM after 24 hrs using propidium iodide staining by flow cytometry; assay type: functional; procedure, shortened: as §1
[16] = tested on: A-375; assay: Cell cycle arrest in human A375 cells assessed as accumulation at G0/G1 phase at 1 uM after 24 hrs using propidium iodide staining by flow cytometry; assay type: functional; procedure, shortened: as §1
[17] = tested on: A-375; assay: Cell cycle arrest in human A375 cells assessed as accumulation at sub-G0 phase at 0.5 uM after 24 hrs using propidium iodide staining by flow cytometry; assay type: functional; procedure, shortened: as §1
[18] = tested on: A-375; assay: Cell cycle arrest in human A375 cells assessed as accumulation at sub-G0 phase at 1 uM after 24 hrs using propidium iodide staining by flow cytometry; assay type: functional; procedure, shortened: as §1
[19] = tested on: A-375; assay: Cell cycle arrest in human A375 cells assessed as accumulation at sub-G0 phase at 2 uM after 24 hrs using propidium iodide staining by flow cytometry; assay type: functional; procedure, shortened: as §1

**Q.** Which Activity [1] does the source give for `COc1cc2c(cc1O)N=C[C@@H]1CCCN1C2=O` here?
**A.** Dose-dependent effect

**Q.** And the Activity [2]?
**A.** 10.7%

**Q.** What about the Activity [3] of the same molecule?
**A.** 67.23%

**Q.** And the Activity [4]?
**A.** 13.54%

**Q.** What about the Activity [5] of the same molecule?
**A.** 8.53%

**Q.** What about the Activity [6] of the same molecule?
**A.** 77.93%

**Q.** What about the Activity [7] of the same molecule?
**A.** 3.73%

**Q.** And the Activity [8]?
**A.** 79.42%

**Q.** And the Activity [9]?
**A.** 79.42%

**Q.** And the Activity [10]?
**A.** 6.45%

**Q.** And the Activity [11]?
**A.** 83.15%

**Q.** And the Activity [12]?
**A.** 14.41%

**Q.** And the Activity [13]?
**A.** 74.22%

**Q.** What about the Activity [14] of the same molecule?
**A.** 5.03%

**Q.** What about the Activity [15] of the same molecule?
**A.** 6.34%

**Q.** What about the Activity [16] of the same molecule?
**A.** 88.63%

**Q.** What about the Activity [17] of the same molecule?
**A.** 2.23%

**Q.** What about the Activity [18] of the same molecule?
**A.** 14.41%

**Q.** And the Activity [19]?
**A.** 26.75%
